SMILES strings stand for the structures. A value given as a limit tells only on which side of the number the result lay.

Drawing on ChEMBL document CHEMBL1137146, “Thiourea inhibitors of herpesviruses. Part 3: Inhibitors of varicella zoster virus” (Bioorg Med Chem Lett, 2004), this text covers IC50 for 33 molecules.

In the assay the test system is Human alphaherpesvirus 3. Nature of the assay: inhibitory concentration against Varicella zoster virus. In kind it is functional, organism-based. The procedure, abridged: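 Compounds serially diluted and tested in duplicate against VZV. IC50 obtained by curve fitting with a sigmoidal Hill slope (0–100) model. The rest of the assay procedure follows earlier published work and is not given here.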

What is called IC50 is the point on the concentration scale where inhibition reaches its midpoint. As to `CC(NC(=O)Nc1ccc(NC(=O)c2ccccc2F)c(C#N)c1)c1ccc(F)cc1` (stereo not drawn), the IC50 (Human alphaherpesvirus 3) is 30 nM.

Under “Human alphaherpesvirus 3”, `CC(/N=C(\S)Nc1ccc(NC(=O)c2ccccc2F)cc1)c1ccc(F)cc1` (stereo not drawn) gave a half-inhibitory concentration (IC50) of 600 nM.

Molecule `CC(/N=C(\S)Nc1ccc(NC(=O)c2cc3ccccc3cn2)cc1)c1ccc(F)cc1` (stereo not drawn) registered an IC50 (Human alphaherpesvirus 3) of 180 nM.

The molecule `CC(/N=C(\S)Nc1ccc(NC(=O)c2ccccc2F)cc1Cl)c1ccc(F)cc1` (stereo not drawn) had an IC50 (Human alphaherpesvirus 3) of 1370 nM.

`CC(/N=C(\S)Nc1ccc(NC(=O)c2ccccc2F)cc1)c1c[nH]c2ccccc12` (stereo not drawn) returned an IC50 (Human alphaherpesvirus 3) of 9480 nM.

As to `CC(/N=C(\S)Nc1cc(Br)c(NC(=O)c2ccccc2F)c(Br)c1)c1ccc(F)cc1` (stereo not drawn), the IC50 (Human alphaherpesvirus 3) amounted to 70 nM.

Consider `CCC(/N=C(\S)Nc1ccc(NC(=O)c2ccccc2F)cc1)c1ccc(F)cc1` (stereo not drawn), for which the IC50 (Human alphaherpesvirus 3) was more than 17600 nM.

As for `CCOc1cc(N/C(S)=N/C(C)c2ccc(F)cc2)ccc1NC(=O)c1ccccc1F` (stereo not drawn), the IC50 (Human alphaherpesvirus 3) is 570 nM.

For the setting “Human alphaherpesvirus 3”, `CC(NC(=S)Nc1ccc(NC(=O)c2ccccc2F)cc1)c1ccc(Br)cc1` (stereo not drawn) gave an IC50 of 420 nM.

As for `CC(/N=C(\S)Nc1ccc(NC(=O)c2ccccc2F)cc1)c1ccc2ccccc2c1` (stereo not drawn), the IC50 (Human alphaherpesvirus 3) is 4510 nM.

On to `O=C(Nc1ccc(N/C(S)=N/Cc2ccccc2)cc1)c1ccccc1F`, for which the half-maximal inhibitory concentration (IC50) (Human alphaherpesvirus 3) was more than 26300 nM.

The molecule `CC(C)(/N=C(\S)Nc1ccc(NC(=O)c2ccccc2F)cc1)c1ccccc1` gave an IC50 (Human alphaherpesvirus 3) of 9700 nM.

For the setting “Human alphaherpesvirus 3”, `CC(NC(=S)Nc1ccc(NC(=O)c2ccccc2F)cc1)c1ccccc1` (stereo not drawn) returned an IC50 of 1300 nM.

Take `CC(/N=C(\S)Nc1ccc(NC(=O)c2ccc3ccccc3n2)cc1)c1ccc(F)cc1` (stereo not drawn): the IC50 (Human alphaherpesvirus 3) amounted to 90 nM.

Where the note is “Human alphaherpesvirus 3”, `COc1cc(NC(=O)c2ccccc2F)ccc1/N=C(\S)NC(C)c1ccc(F)cc1` (stereo not drawn) yielded an IC50 of 1540 nM.

The molecule `CC(/N=C(\S)Nc1ccc(NC(=O)c2ccccc2F)c(C#N)c1)c1cc2ccccc2o1` (stereo not drawn) gave an IC50 (Human alphaherpesvirus 3) of 110 nM.

Under “Human alphaherpesvirus 3”, `CC(/N=C(\S)Nc1ccc(NC(=O)c2ccccc2F)c(C(F)(F)F)c1)c1ccc(F)cc1` (stereo not drawn) gave an IC50 of 60 nM.

Under “Human alphaherpesvirus 3”, `CC(/N=C(\S)Nc1ccc(NC(=O)c2ccccc2F)cc1)c1cc2ccccc2o1` (stereo not drawn) gave an IC50 of 180 nM.

On to `C[C@@H](NC(=S)Nc1ccc(NC(=O)c2ccccc2F)cc1)c1ccc(Br)cc1` (stereo in doubt; 11), for which half-maximal inhibition (IC50) was put at 130 nM.

Turning to `CC(/N=C(\S)Nc1ccc(NC(=O)c2ccccc2F)c(C#N)c1)c1ccc(F)cc1` (stereo not drawn), the IC50 (Human alphaherpesvirus 3) is 110 nM.

As for `CC(/N=C(\S)Nc1ccc(NC(=O)c2ccccc2F)cc1)c1ccc(C#N)cc1` (stereo not drawn), the IC50 (Human alphaherpesvirus 3) was 960 nM.

Under “Human alphaherpesvirus 3”, `COc1ccccc1C(=O)Nc1ccc(N/C(S)=N/C(C)c2ccc(F)cc2)cc1` (stereo not drawn) displayed an IC50 of 190 nM.

`CC(/N=C(\S)Nc1ccc(NC(=O)c2ccccc2F)cc1)c1csc2ccccc12` (stereo not drawn): for the setting “Human alphaherpesvirus 3”, the IC50 was determined as 3560 nM.

Consider `CC(/N=C(\S)Nc1ccc(NC(=O)c2ccccc2F)cc1)c1ccc(Cl)cc1` (stereo not drawn), for which the IC50 (Human alphaherpesvirus 3) was 210 nM.

As to `COc1cc(N/C(S)=N/C(C)c2ccc(F)cc2)ccc1NC(=O)c1ccccc1F` (stereo not drawn), the midpoint of inhibition (Human alphaherpesvirus 3), the IC50, lay at 90 nM.

Take `C[C@@H](NC(=S)Nc1ccc(NC(=O)c2ccccc2F)cc1)c1ccc(Br)cc1` (stereo in doubt; 12): the IC50 was 49100 nM.

For `C[C@@H](NC(=S)Nc1ccc(NC(=O)c2ccccc2F)cc1)c1ccccc1` (stereo in doubt; 10), the IC50 is more than 19100 nM.

On to `CC(/N=C(\S)Nc1ccc(-c2cc(-c3ccnc4ccccc34)no2)cc1)c1ccc(F)cc1` (stereo not drawn), for which the IC50 (Human alphaherpesvirus 3) stood at 190 nM.

In turn, `Cc1cc(N/C(S)=N/C(C)c2ccc(F)cc2)ccc1NC(=O)c1ccccc1F` (stereo not drawn) registered an IC50 (Human alphaherpesvirus 3) of 120 nM.

`Cc1cc(NC(=O)c2ccccc2F)ccc1N/C(S)=N/C(C)c1ccc(F)cc1` (stereo not drawn) yielded an IC50 (Human alphaherpesvirus 3) of 990 nM.

As for `CC(/N=C(\S)Nc1ccc(-c2cc(Cc3ccccc3)no2)cc1)c1ccc(F)cc1` (stereo not drawn), the IC50 (Human alphaherpesvirus 3) was found to be 190 nM.

In the case of `C[C@@H](NC(=S)Nc1ccc(NC(=O)c2ccccc2F)cc1)c1ccccc1` (stereo in doubt; 9), half-maximal inhibition (IC50) was put at 700 nM.

In the case of `CC(NC(=O)Nc1ccc(NC(=O)c2ccccc2F)c(C#N)c1)c1cc2ccccc2o1` (stereo not drawn), half-maximal inhibition (Human alphaherpesvirus 3) (IC50) required 110 nM.
